BB579 growth dn – yeast BB579 growth reduction in restrictive medium; AID 804; inhibition, % at 10 µM; 0.51% of 140,000 active; S. cerevisiae BB579 growth, OD615, 48 h;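 active means inhibition above a set limit, 3 SD over the mean compound inhibition, cut at about 44% in these data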
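Test system: Saccharomyces cerevisiae DeaD strain BB579, replicative lifespan model yeast | Buffer or medium: Restrictive CSMM-D medium | Doses: One dose, 10 µM compound with 0.25% DMSO | Incubation: 48 h exposure, 30 °C | Detection: Culture absorbance at 615 nm | Control set: Amphotericin B at 10 µg/mL as positive control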
RAM inhibit – inhibitors of the yeast RAM network; S. cerevisiae dse1pr::URA3 reporter, 5-FOA growth OD615, 2 d; analog-sensitive cbk1-as2 kinase mutant strain; inhibition, % at 50 µM; 1.8% of 190,000 active;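 active means inhibition above a set limit, 3 SD over mean compound inhibition, cut at about 8.4% in these data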;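 further: 0% = DMSO-only wells with no growth and 100% = 10 µM 1-NA-PP1 full growth; inhibition rescues growth on 5-FOA so higher OD means more RAM inhibition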
Measles CPE – protection of cells from measles virus. 1.5% of 140,000 active. protection (pct of control), % at 4 µM. Measles virus-infected cells, CPE protection, absorbance; in the data active means protection mostly above about 24%, no sharp cut-off; inactive means mostly below about 26%
Yeast lifespan up – extends the lifespan of yeast; S. cerevisiae growth with nicotinamide, OD615; deaD strain in restrictive glucose medium; inhibition of the nicotinamide effect, % at 10 µM; 0.68% of 130,000 active; AID 775;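 active means inhibition above a set limit, placed 3 SD over the median of all compounds, cut at about 26% in these data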;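 further: 0% = nicotinamide-treated wells and 100% = cells grown without nicotinamide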
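Buffer or medium: CSMM-D glucose medium, restrictive; test system: modified budding yeast, DeaD strain; compound: single dose 10 µM compound, 0.25% DMSO; schedule: culture preincubation 4 h, compound exposure 48 h, both 30 °C; detection: optical density (absorbance) at 615 nm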
Phagocyt inh – macrophage phagocytosis inhibition | 0.07% of 110,000 active | AID 1029 | inhibition, % at 5 µM | J774A.1 macrophage IgG-bead phagocytosis, imaging;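 active means inhibition above the mean of the plate negative controls plus 5 SD, cut at about 13% in these data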;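 further: phagocytic index as fraction of beads internalized from green versus red external bead signal; plate controls were DMSO negative control for no effect and cytochalasin-D positive control for full effect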
* marks the source's active call; other numbers are inactive results; . = no result given. In the library only some 3.6% were active in any assay of this set; here they are far more common.

SMILES | BB579 growth dn | RAM inhibit | Measles CPE | Yeast lifespan up | Phagocyt inh
CCCCCc1cc(O)c2c(C)cc(=O)oc2c1 | -41 | 6 | 63* | -25 | 1
CCN(CC(=O)Nc1cccc(C(C)=O)c1)S(=O)(=O)c1ccccc1 | . | -1 | . | . | .
CCCCNC(=O)OC(C)CNC(=O)Oc1cccc(C)c1 (stereo not given) | -7 | 1 | 43* | -29 | -1
C[C@@H](O)C1NC(=O)[C@H](CCCCN)NC(=O)c2cc([N+](=O)[O-])cc(I)c2OCC[C@@H](C(N)=O)NC1=O (stereo not given in full) | 11 | 1 | 4 | 8 | .
CC(=O)OCCn1c(Br)nc2c1c(=O)[nH]c(=O)n2C | 1 | 1 | 4 | -5 | 2
Cc1ccc(-c2[nH]n3c(=O)c4c(nc3c2C)CCCC4)cc1 | -26 | 4 | 31* | -6 | .
N#CCSc1nc2ccccc2c2nc3ccccc3n12 | 61* | 2 | 0 | -5 | .
COc1cc2c(=O)n(Cc3ccco3)c(=O)n(CC(=O)c3cccc(Br)c3)c2cc1OC | -47 | 4 | 2 | -11 | .
OC(Cc1nc2ccccc2[nH]1)c1ccccc1Cl (stereo not given) | 8 | 1 | 51* | -4 | .
CCOc1ccc(NC(=O)CN2C(=O)NC(CCSC)C2=O)cc1 (stereo not given) | . | 2 | . | . | .
O=C(O)/C=C/c1nc(-c2ccccc2)n2ccccc12 | -4 | 2 | 10 | -7 | -6
O=C1CCC/C(=N\NC(=O)c2ccc(COc3cccc4cccnc34)cc2)C1 | -38 | 1 | 4 | -4 | -1
COc1cc2c(cc1NC(=O)C(C)OC(=O)c1ccc(S(=O)(=O)Nc3ccccc3Cl)cc1)oc1ccccc12 (stereo not given) | . | 11* | . | . | .
CCc1cccc(NC(=O)CCSCCC(=O)Nc2cccc(CC)c2)c1 | -10 | 9.9* | 30 | -10 | 1
Cc1ccc(S(=O)(=O)NCCOc2nc(N3CCOCC3)nc(N3CCOCC3)n2)cc1 | -11 | 1 | 63* | -15 | -3
CN(C)CCCn1c(SCC(=O)N2c3ccccc3Sc3ccccc32)nc2ccccc2c1=O | -17 | 1 | 11 | -4 | 0
COc1cc(Cl)c(C)cc1NC(=O)CSc1ccc(NC(C)=O)cc1 | -50 | 3 | 10 | -4 | -7
CC1CC2(CCCCC2)Nc2c1ccc1ccccc21 (stereo not given) | -49 | 9.4* | 8 | . | .
CC1=C(C(=O)OCc2ccccc2)C(c2cccc([N+](=O)[O-])c2)NC(=O)N1CCCCCC(=O)O (stereo not given) | -54 | 11* | 2 | 10 | .
CC(Sc1nc2c(c(=O)n(C)c(=O)n2C)n1Cc1cc2c(cc1Cl)OCO2)C(=O)O (stereo not given) | -22 | 2 | 53* | -24 | 0
C=CCSC1=N/C(=C\c2cccnc2)C(=O)N1c1ccc(OC)cc1 | -8 | 4 | 6 | 0 | -12
C=CCNC(=O)COC(=O)c1cccnc1Nc1ccccc1F | . | 1 | . | . | .
COn1c(SC(C)C)nc2ccccc2c1=O | -32 | 0 | 20 | -27 | .
COc1ccccc1CN(Cc1nc2ccccc2c(=O)[nH]1)C(=O)Nc1cccc(C)c1 | 6 | 4 | 8 | 66* | 1
C=CCn1c(SCC(=O)N2CCCCC2)nc(O)cc1=O | 5 | -1 | 5 | 48* | 0
SMILES | BB579 growth dn | RAM inhibit | Measles CPE | Yeast lifespan up | Phagocyt inh
COc1cccc(-c2nc3n(n2)C(c2ccc4c(c2)OCO4)C(C(N)=O)=C(C)N3)c1 (stereo not given) | 4 | 10* | 35* | -11 | .
COc1cc(NC(=O)CCCl)cc(-n2cnnn2)c1 | . | 5 | . | . | .
CN(CC(=O)Nc1cc(S(=O)(=O)N2CCOCC2)ccc1Cl)C1CCS(=O)(=O)C1 (stereo not given) | . | 2 | . | . | .
CC1CCN(C(=O)CCc2ccc(S(=O)(=O)NC(C)(C)C)cc2)CC1 | 0 | 2 | 13 | -5 | -1
COCCNC(=O)/C(C#N)=C/c1ccc(-c2ccc(S(=O)(=O)N3CCOCC3)cc2)o1 | -6 | 3 | 11 | 11 | -5
CCc1cccc(NC(=O)C2CCCC2)c1 | -13 | 0 | 14 | -7 | 0
COc1ccc(/C=N/NC(=O)c2nn(-c3ccc(Cl)cc3)c(=O)c3c(N)scc23)cc1 | -22 | 5 | 12 | -20 | -1
CN(C(=O)c1c(Br)cnn1C)C12CC3CC(CC(C3)C1)C2 | -39 | 1 | 8 | 8 | -4
C=CCn1c(SCC(=O)N2CCOCC2)nc2sc3c(c2c1=O)CCCC3 | -50 | 0 | 8 | -10 | 2
CC(CCn1cccn1)NC(=O)CCc1nnc(C2CCCCC2)o1 (stereo not given) | . | 0 | . | . | .
CC(C)c1ccc(C(CC(=O)c2ccc(Cl)cc2)C(=O)O)cc1 (stereo not given) | -36 | 2 | 7 | 15 | .
O=C(Nc1cccc(C(=O)O)c1)/C(=C/c1ccc([N+](=O)[O-])cc1)NC(=O)c1ccccc1 | . | 9.9* | . | . | .
O=C(NC(CC(=O)N1CCN(c2ccc([N+](=O)[O-])cc2)CC1)c1ccccc1)c1ccccc1Cl (stereo not given) | 1 | 4 | 7 | -3 | -3
O=C(/C=C/c1ccc(Br)cc1)Nc1ccc(S(=O)(=O)Nc2ncccn2)cc1 | . | 9.8* | . | . | .
Cc1ccc(CSc2nc3ccccc3cc2C=O)cc1 | -11 | 10* | 7 | 30 | .
CCOc1ccc(C(=O)Nc2c3c(nn2-c2ccc(C)cc2)CS(=O)C3)cc1OCC (stereo not given) | -26 | 9.6* | 1 | 4 | 0
CCOC(=O)C1=C(C)N(CCCC(=O)O)C(=O)NC1c1ccccc1OS(=O)(=O)c1ccc(C)cc1 (stereo not given) | -5 | 8.4* | 19 | -1 | .
CSC1=NSC2=NC(=O)/C(=C\c3cccs3)C(=N)N12 | -5 | 1 | 21 | 43* | .
COc1ccnc(Oc2ccc(Cl)cc2)c1C#N | . | 0 | . | . | .
Cc1nc(NC(=O)c2cccc(-c3cc4ccccc4oc3=O)c2)ccc1Br | -39 | 0 | 16 | 0 | -9
COc1ccc(/C=C(\C#N)C(=O)Nc2cc(S(=O)(=O)N3CCCCC3)ccc2N2CCCCC2)cc1 | -36 | 6 | 18 | 3 | 2
CCCCCCn1c(C(C)NC(=O)c2ccco2)nc2ccccc21 (stereo not given) | 12 | 0 | 10 | -19 | 3
Brc1ccccc1-c1nnc(SCc2nc3ccccc3s2)o1 | 1 | 8.6* | 9 | -4 | -6
c1ccc(CSc2nnc(-c3sccc3-n3cccc3)o2)cc1 | -28 | 8.7* | 4 | -9 | .
CC(C)(C)c1cc(NCCCn2ccnc2)n2ncc(-c3ccc(Cl)cc3)c2n1 | 86* | -1 | 3 | -24 | .
SMILES | BB579 growth dn | RAM inhibit | Measles CPE | Yeast lifespan up | Phagocyt inh
CC(Sc1nnnn1C)C(=O)Nc1ccc2c(c1)OCCO2 (stereo not given) | . | 3 | . | . | .
COc1ccc(Cc2c(O)nc(SCC(=O)N3CCCCCC3)[nH]c2=O)cc1 | -16 | 7 | 9 | . | .
COc1nc(-c2ccccc2)ccc1-c1noc(-c2ccco2)n1 | -36 | 8 | 3 | -23 | -1
COc1ccc(CNC(=O)C2CCN(c3nc(OC)nc(OC)n3)CC2)cc1 | -37 | 2 | 15 | 90* | .
CCCCC(CC)C(=O)NCCCN1CCN(CCCNC(=O)C(CC)CCCC)CC1 (stereo not given) | -45 | -1 | 36* | -7 | 0
Nc1c2c(nc3ccc(Br)cc13)N(Cc1ccccc1)CC2 | -8 | 1 | 28* | 16 | -9
COc1ccc(N2C(=O)N(Cc3ccc(C)cc3)c3ccccc3S2(=O)=O)cc1 | . | 5 | . | . | .
COn1c(SCc2ccc(C)cc2C)nc2ccccc2c1=O | -10 | 9.2* | 5 | -17 | .
